Test system: Fibroblast
Test: Multiplex assay against human fibroblast
Type: toxicity, cell-based
How it was run: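 Cells stained live at seeding with Hoechst33342, BioTracker Green Microtubule Cytoskeleton Dye, MitoTracker Red and Annexin V Alexa Fluor 680 were imaged on a CQ1 microscope at 37°C and 5% CO2 after compound addition. Their classification by CellPathfinder machine-learning gating ran from Hoechst high-intensity objects versus normal cells, to healthy, pyknosed or fragmented nuclei among normal cells, to mitotic or apoptotic among pyknosed cells. Tubulin, mitochondrial-mass and membrane-permeability phenotypes are per cents of healthy-nucleus cells.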

[1] = 12 h, 1 µM, compound concentration 1 uM, replicate 1
[2] = 12 h, 1 µM, compound concentration 1 uM, replicate 2
[3] = 12 h, 10 µM, compound concentration 10 uM, replicate 1
[4] = 12 h, 10 µM, compound concentration 10 uM, replicate 2
[5] = 24 h, 1 µM, compound concentration 1 uM, replicate 1
[6] = 24 h, 1 µM, compound concentration 1 uM, replicate 2
[7] = 24 h, 10 µM, compound concentration 10 uM, replicate 1
[8] = 24 h, 10 µM, compound concentration 10 uM, replicate 2
[9] = 48 h, 1 µM, compound concentration 1 uM, replicate 1
[10] = 48 h, 1 µM, compound concentration 1 uM, replicate 2
[11] = 48 h, 10 µM, compound concentration 10 uM, replicate 1
[12] = 48 h, 10 µM, compound concentration 10 uM, replicate 2

Cl.NCCc1ccc(O)c(O)c1 [DOPAMINE HYDROCHLORIDE]
Population Apoptotic (%) [1]: 42%
Population Fragmented Nuclei (%) [1]: 13%
Population Healthy Nuclei (%) [1]: 63%
Population Hoechst High Intensity Objects (%) [1]: 1%
Population Membrane Permeable-Phenotype (%) [1]: 0%
Population Mitochondria Different-Phenotype (%) [1]: 1%
Population Mitotic Cells (%) [1]: 57%
Population Normal (%) [1]: 98%
Population Pyknosed Nuclei (%) [1]: 23%
Population Tubulin-Different-Phenotype (%) [1]: 34%
Total Cell Count [1]: 115
Population Apoptotic (%) [2]: 44%
Population Fragmented Nuclei (%) [2]: 34%
Population Healthy Nuclei (%) [2]: 40%
Population Membrane Permeable-Phenotype (%) [2]: 4%
Population Mitochondria Different-Phenotype (%) [2]: 6%
Population Mitotic Cells (%) [2]: 55%
Population Pyknosed Nuclei (%) [2]: 24%
Population Tubulin-Different-Phenotype (%) [2]: 45%
Total Cell Count [2]: 152
Population Apoptotic (%) [3]: 56%
Population Fragmented Nuclei (%) [3]: 14%
Population Healthy Nuclei (%) [3]: 62%
Population Hoechst High Intensity Objects (%) [3]: 3%
Population Membrane Permeable-Phenotype (%) [3]: 0%
Population Mitochondria Different-Phenotype (%) [3]: 3%
Population Mitotic Cells (%) [3]: 43%
Population Normal (%) [3]: 96%
Population Pyknosed Nuclei (%) [3]: 23%
Population Tubulin-Different-Phenotype (%) [3]: 14%
Total Cell Count [3]: 135
Population Apoptotic (%) [4]: 41%
Population Fragmented Nuclei (%) [4]: 35%
Population Healthy Nuclei (%) [4]: 40%
Population Hoechst High Intensity Objects (%) [4]: 4%
Population Membrane Permeable-Phenotype (%) [4]: 6%
Population Mitochondria Different-Phenotype (%) [4]: 6%
Population Mitotic Cells (%) [4]: 58%
Population Normal (%) [4]: 95%
Population Tubulin-Different-Phenotype (%) [4]: 44%
Total Cell Count [4]: 127
Population Apoptotic (%) [5]: 55%
Population Fragmented Nuclei (%) [5]: 14%
Population Healthy Nuclei (%) [5]: 69%
Population Hoechst High Intensity Objects (%) [5]: 0%
Population Membrane Permeable-Phenotype (%) [5]: 1%
Population Mitochondria Different-Phenotype (%) [5]: 1%
Population Mitotic Cells (%) [5]: 44%
Population Normal (%) [5]: 99%
Population Pyknosed Nuclei (%) [5]: 16%
Population Tubulin-Different-Phenotype (%) [5]: 31%
Total Cell Count [5]: 112
Population Apoptotic (%) [6]: 51%
Population Fragmented Nuclei (%) [6]: 34%
Population Healthy Nuclei (%) [6]: 47%
Population Hoechst High Intensity Objects (%) [6]: 2%
Population Membrane Permeable-Phenotype (%) [6]: 7%
Population Mitochondria Different-Phenotype (%) [6]: 0%
Population Mitotic Cells (%) [6]: 48%
Population Normal (%) [6]: 97%
Population Pyknosed Nuclei (%) [6]: 18%
Population Tubulin-Different-Phenotype (%) [6]: 37%
Total Cell Count [6]: 150
Population Apoptotic (%) [7]: 55%
Population Fragmented Nuclei (%) [7]: 16%
Population Healthy Nuclei (%) [7]: 69%
Population Hoechst High Intensity Objects (%) [7]: 2%
Population Membrane Permeable-Phenotype (%) [7]: 1%
Population Mitochondria Different-Phenotype (%) [7]: 5%
Population Mitotic Cells (%) [7]: 44%
Population Normal (%) [7]: 97%
Population Pyknosed Nuclei (%) [7]: 13%
Population Tubulin-Different-Phenotype (%) [7]: 22%
Total Cell Count [7]: 136
Population Apoptotic (%) [8]: 47%
Population Fragmented Nuclei (%) [8]: 37%
Population Healthy Nuclei (%) [8]: 46%
Population Hoechst High Intensity Objects (%) [8]: 3%
Population Membrane Permeable-Phenotype (%) [8]: 3%
Population Mitochondria Different-Phenotype (%) [8]: 7%
Population Mitotic Cells (%) [8]: 52%
Population Normal (%) [8]: 96%
Population Pyknosed Nuclei (%) [8]: 15%
Population Tubulin-Different-Phenotype (%) [8]: 56%
Total Cell Count [8]: 126
Population Apoptotic (%) [9]: 36%
Population Fragmented Nuclei (%) [9]: 22%
Population Healthy Nuclei (%) [9]: 66%
Population Hoechst High Intensity Objects (%) [9]: 6%
Population Membrane Permeable-Phenotype (%) [9]: 1%
Population Mitochondria Different-Phenotype (%) [9]: 2%
Population Mitotic Cells (%) [9]: 63%
Population Normal (%) [9]: 93%
Population Pyknosed Nuclei (%) [9]: 10%
Population Tubulin-Different-Phenotype (%) [9]: 28%
Total Cell Count [9]: 110
Population Apoptotic (%) [10]: 38%
Population Fragmented Nuclei (%) [10]: 33%
Population Healthy Nuclei (%) [10]: 52%
Population Membrane Permeable-Phenotype (%) [10]: 5%
Population Mitochondria Different-Phenotype (%) [10]: 3%
Population Mitotic Cells (%) [10]: 61%
Population Pyknosed Nuclei (%) [10]: 14%
Population Tubulin-Different-Phenotype (%) [10]: 43%
Total Cell Count [10]: 159
Population Apoptotic (%) [11]: 87%
Population Fragmented Nuclei (%) [11]: 21%
Population Healthy Nuclei (%) [11]: 66%
Population Hoechst High Intensity Objects (%) [11]: 4%
Population Membrane Permeable-Phenotype (%) [11]: 0%
Population Mitochondria Different-Phenotype (%) [11]: 4%
Population Mitotic Cells (%) [11]: 12%
Population Normal (%) [11]: 95%
Population Pyknosed Nuclei (%) [11]: 11%
Population Tubulin-Different-Phenotype (%) [11]: 25%
Total Cell Count [11]: 141
Population Apoptotic (%) [12]: 90%
Population Fragmented Nuclei (%) [12]: 31%
Population Healthy Nuclei (%) [12]: 60%
Population Hoechst High Intensity Objects (%) [12]: 0%
Population Membrane Permeable-Phenotype (%) [12]: 7%
Population Mitotic Cells (%) [12]: 10%
Population Normal (%) [12]: 99%
Population Pyknosed Nuclei (%) [12]: 8%
Population Tubulin-Different-Phenotype (%) [12]: 56%
Total Cell Count [12]: 116
